Assay results as given in ChEMBL document CHEMBL1144707, “Antiparasitic, antineuroinflammatory, and cytotoxic polyketides from the marine sponge Plakortis angulospiculatus collected in Brazil” (J Nat Prod, 2008).
Values after ≈ are worked out from the molar mass of the structure shown.

tested on: not listed separately; experiment: Selectivity index, ratio of IC50 for human macrophages to IC50 for antileishmanial activity against Leishmania chagasi intracellular amastigotes; assay type: functional; conditions: not given
Procedure, shortened: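 Ratio of macrophage cytotoxicity IC50 (MTT, 48 h) to IC50 against L. chagasi intracellular amastigotes.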

SMILES | Selectivity index
CCCC[C@H](CC)C[C@]1(CC)C=C(CC)/C(=C\C(=O)OC)O1 | 9.2
CC/C=C/[C@H](CC)C[C@]1(C)C=C(CC)/C(=C/C(=O)OC)O1 [SPONGOSORITIN A] | 9.6

tested on: HL-60; experiment: Cytotoxicity against human HL60 cells; assay type: functional, cell-based; conditions: not given

SMILES | IC50 [µg/mL]
CCCC[C@H](CC)C[C@]1(CC)C=C(CC)/C(=C\C(=O)OC)O1 | 15.2 (≈ 49.3 µM)
CC/C=C/[C@H](CC)C[C@]1(C)C=C(CC)/C(=C/C(=O)OC)O1 [SPONGOSORITIN A] | > 25

tested on: MDA-MB-435; experiment: Cytotoxicity against human MDA-MB-435 cells; assay type: functional, cell-based; conditions: not given

SMILES | IC50 [µg/mL]
CCCC[C@H](CC)C[C@]1(CC)C=C(CC)/C(=C\C(=O)OC)O1 | 6.5 (≈ 21.1 µM)
CC/C=C/[C@H](CC)C[C@]1(C)C=C(CC)/C(=C/C(=O)OC)O1 [SPONGOSORITIN A] | > 25

tested on: Leishmania chagasi; experiment: Antileishmanial activity against Leishmania chagasi promastigotes infected in hamster after 48 hrs by MTT assay; assay type: functional, organism-based; conditions: not given
Procedure, shortened: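 Promastigotes maintained in M-199 with 10% calf serum and 0.25% hemin at 24 °C, seeded at 1 × 10^6 cells/well. Incubated with 0.488–500 µg/mL for 48 h at 24 °C, pentamidine as standard. Viability by MTT at 570 nm.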

SMILES | IC50 [µg/mL]
CCCC[C@H](CC)C[C@]1(CC)C=C(CC)/C(=C\C(=O)OC)O1 | 3.9 (≈ 12.6 µM)
CC/C=C/[C@H](CC)C[C@]1(C)C=C(CC)/C(=C/C(=O)OC)O1 [SPONGOSORITIN A] | 2.5 (≈ 8.55 µM)

tested on: not listed separately; experiment: Selectivity index, ratio of mouse peritoneal macrophages to Antitrypanosomal activity against Trypanosoma cruzi Y; conditions: not given

SMILES | Selectivity index
CCCC[C@H](CC)C[C@]1(CC)C=C(CC)/C(=C\C(=O)OC)O1 | 1
CC/C=C/[C@H](CC)C[C@]1(C)C=C(CC)/C(=C/C(=O)OC)O1 [SPONGOSORITIN A] | 1.15

tested on: Trypanosoma cruzi; experiment: Antitrypanosomal activity against Trypanosoma cruzi Y infected in […] LLC-MK2 cells after 24 hrs by MTT assay; assay type: functional, organism-based; conditions: LLC-MK2, 24 h
Procedure, shortened: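 Free trypomastigotes (Y strain) from LLC-MK2 cultures, seeded at 1 × 10^6 cells/well. Incubated up to 100 µg/mL for 24 h at 37 °C in 5% CO2, benznidazole as standard. Viability by MTT conversion, formazan extracted with 10% SDS for 18 h at 24 °C. IC50 in µg/mL.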

IC50 [µg/mL] | SMILES
31.6 (≈ 102 µM) | CCCC[C@H](CC)C[C@]1(CC)C=C(CC)/C(=C\C(=O)OC)O1
25.7 (≈ 87.9 µM) | CC/C=C/[C@H](CC)C[C@]1(C)C=C(CC)/C(=C/C(=O)OC)O1 [SPONGOSORITIN A]

tested on: not listed separately; experiment: Cytotoxicity against human macrophages after 48 hrs by MTT assay; assay type: cell-based, Macrophage; conditions: Homo sapiens, Macrophage, 48 h; read-out: IC50

SMILES | IC50 [µg/mL]
CCCC[C@H](CC)C[C@]1(CC)C=C(CC)/C(=C\C(=O)OC)O1 | 31.6 (≈ 102 µM)
CC/C=C/[C@H](CC)C[C@]1(C)C=C(CC)/C(=C/C(=O)OC)O1 [SPONGOSORITIN A] | 29.8 (≈ 102 µM)

tested on: not listed separately; experiment: Antiinflammatory activity in rat neonatal brain microglia cells assessed as phorbol 12-myristate 13-acetate-stimulated thromboxane B2 release; assay type: functional, cell-based; conditions: not given
Procedure, shortened: (§1)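 Rat neonatal brain microglia, 2 × 10^5 cells per well, primed with E. coli LPS (0.3 ng/mL) for 17 h at 35.9 °C in 5% CO2. Cells were washed with HBSS, exposed to compounds (0.1–10 µM) or DMSO vehicle for 15 min, then stimulated with PMA (1 µM) for 70 min. O2-, TXB2 and LDH release were measured, duplicates, two independent experiments. IC50 for O2- and TXB2. LDH50 is the concentration giving 50% of the LDH release seen with 0.1% Triton X-100.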

IC50 [µM] | SMILES
> 10 | CCCC[C@H](CC)C[C@]1(CC)C=C(CC)/C(=C\C(=O)OC)O1
> 10 | CC/C=C/[C@H](CC)C[C@]1(C)C=C(CC)/C(=C/C(=O)OC)O1 [SPONGOSORITIN A]

tested on: not listed separately; experiment: Toxicity in BALB/c mouse erythrocytes assessed as hemolysis at 6.25 ug/ml after 2 hrs; assay type: cell-based, Erythrocyte; conditions: read-out: Activity
Procedure, shortened: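 A 3% suspension of BALB/c mouse erythrocytes incubated with compounds for 2 h at 25 °C. Supernatant absorbance read at 550 nm.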

SMILES | hemolysis at 2 h, 6.25 ug/ml [%]
CCCC[C@H](CC)C[C@]1(CC)C=C(CC)/C(=C\C(=O)OC)O1 | 0
CC/C=C/[C@H](CC)C[C@]1(C)C=C(CC)/C(=C/C(=O)OC)O1 [SPONGOSORITIN A] | 1.8

tested on: SF-295; experiment: Cytotoxicity against human SF295 cells; assay type: functional, cell-based; conditions: not given

SMILES | IC50 [µg/mL]
CCCC[C@H](CC)C[C@]1(CC)C=C(CC)/C(=C\C(=O)OC)O1 | 16.8 (≈ 54.5 µM)
CC/C=C/[C@H](CC)C[C@]1(C)C=C(CC)/C(=C/C(=O)OC)O1 [SPONGOSORITIN A] | > 25

tested on: not listed separately; experiment: Antiinflammatory activity in rat neonatal brain microglia cells assessed as drug level causing 50% LDH release; assay type: functional, cell-based; conditions: not given; procedure, shortened: as §1

IC50 [µM] | SMILES
> 10 | CCCC[C@H](CC)C[C@]1(CC)C=C(CC)/C(=C\C(=O)OC)O1
> 10 | CC/C=C/[C@H](CC)C[C@]1(C)C=C(CC)/C(=C/C(=O)OC)O1 [SPONGOSORITIN A]

tested on: Leishmania chagasi; experiment: Antileishmanial activity against Leishmania chagasi intracellular amastigotes infected in hamster macrophages after 48 hrs […]; assay type: functional, organism-based; conditions: Leishmania chagasi, 48 h; read-out: IC50
Procedure, shortened: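 Intracellular amastigotes tested in infected macrophages, with pentavalent antimony as standard. Amastigotes were obtained from hamster spleens 60–70 days postinfection. Parasite burden was scored as the mean number of amastigotes per macrophage over 500 cells. Result expressed as IC50.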

SMILES | IC50 [µg/mL]
CCCC[C@H](CC)C[C@]1(CC)C=C(CC)/C(=C\C(=O)OC)O1 | 3.4 (≈ 11 µM)
CC/C=C/[C@H](CC)C[C@]1(C)C=C(CC)/C(=C/C(=O)OC)O1 [SPONGOSORITIN A] | 3.1 (≈ 10.6 µM)

tested on: HCT-8; experiment: Cytotoxicity against human HCT8 cells; assay type: functional, cell-based; conditions: not given

SMILES | IC50 [µg/mL]
CCCC[C@H](CC)C[C@]1(CC)C=C(CC)/C(=C\C(=O)OC)O1 | 8 (≈ 25.9 µM)
CC/C=C/[C@H](CC)C[C@]1(C)C=C(CC)/C(=C/C(=O)OC)O1 [SPONGOSORITIN A] | > 25

tested on: not listed separately; experiment: Antiinflammatory activity in rat neonatal brain microglia cells assessed as phorbol 12-myristate 13-acetate-stimulated superoxide release; assay type: functional, cell-based; conditions: not given; procedure, shortened: as §1

IC50 [µM] | SMILES
> 10 | CCCC[C@H](CC)C[C@]1(CC)C=C(CC)/C(=C\C(=O)OC)O1
> 10 | CC/C=C/[C@H](CC)C[C@]1(C)C=C(CC)/C(=C/C(=O)OC)O1 [SPONGOSORITIN A]
